ChEMBL document CHEMBL3621201, “Improving the Selectivity of Engineered Protease Inhibitors: Optimizing the P2 Prime Residue Using a Versatile Cyclic Peptide Library” (J Med Chem, 2015)
pKi: −log10 of the molar value. Activity calls are given as the source filed them. The rule behind the calls is not given here. Bridge positions count the residues as written; N and C are the ends. Peptide text beside a SMILES is read from it.

Columns and labels:
[1] = target: T1, Trypsin (Homo sapiens, UniProt P07477+P07478+P35030); assay: Inhibition of beta-trypsin (unknown origin) using Bz-FVRpNA substrate by spectrophotometry method; assay type: protein assay
How it was run: (§1)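 Inhibition constants were measured in 0.1 M Tris pH 8.0, 0.1 M NaCl, 0.005% Triton X-100 with 100 µM peptide-pNA substrate. Protease-specific additives were also included. Absorbance at 405 nm was read every 10 s over 300 s. Rates were compared with no-inhibitor controls, and Morrison Ki was fitted by non-linear regression.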

[2] = target: T2, Plasminogen (Homo sapiens, UniProt P00747); assay: Inhibition of plasmin (unknown origin) using Ac-RM(O2)YRpNA substrate by spectrophotometry method; how it was run: as §1
T2 sequence (P00747 97-580 limits assumed): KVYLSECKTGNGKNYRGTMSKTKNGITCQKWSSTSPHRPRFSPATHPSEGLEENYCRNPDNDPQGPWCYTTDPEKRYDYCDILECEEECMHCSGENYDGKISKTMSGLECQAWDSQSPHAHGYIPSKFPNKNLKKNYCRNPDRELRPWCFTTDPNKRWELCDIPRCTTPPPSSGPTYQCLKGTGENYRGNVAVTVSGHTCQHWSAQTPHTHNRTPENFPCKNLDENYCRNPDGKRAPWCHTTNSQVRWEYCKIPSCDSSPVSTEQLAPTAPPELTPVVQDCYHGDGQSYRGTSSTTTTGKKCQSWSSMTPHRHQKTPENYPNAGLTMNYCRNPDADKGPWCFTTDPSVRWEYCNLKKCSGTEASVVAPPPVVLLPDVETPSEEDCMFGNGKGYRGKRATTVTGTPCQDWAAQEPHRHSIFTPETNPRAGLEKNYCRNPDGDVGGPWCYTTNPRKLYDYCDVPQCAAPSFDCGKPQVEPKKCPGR
T2 sequence (P00747 581-810 limits assumed): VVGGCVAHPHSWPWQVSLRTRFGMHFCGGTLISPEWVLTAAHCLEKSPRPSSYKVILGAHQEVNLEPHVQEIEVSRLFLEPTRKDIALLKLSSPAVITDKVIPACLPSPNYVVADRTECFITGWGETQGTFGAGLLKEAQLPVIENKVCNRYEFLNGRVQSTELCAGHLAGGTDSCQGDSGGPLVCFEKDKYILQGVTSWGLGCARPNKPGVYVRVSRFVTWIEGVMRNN

[3] = target: T3, Prothrombin (Homo sapiens, UniProt P00734); assay: Inhibition of alpha-thrombin (unknown origin) using Ac-ATPRpNA substrate by spectrophotometry method; how it was run: as §1
[4] = target: T4, Kallikrein-4 (Homo sapiens, UniProt Q9Y5K2); assay: Inhibition of KLK4 (unknown origin) expressed in Sf9 cells using FVQRpNA substrate by spectrophotometry method; how it was run: as §1
T4 sequence (Q9Y5K2 whole entry): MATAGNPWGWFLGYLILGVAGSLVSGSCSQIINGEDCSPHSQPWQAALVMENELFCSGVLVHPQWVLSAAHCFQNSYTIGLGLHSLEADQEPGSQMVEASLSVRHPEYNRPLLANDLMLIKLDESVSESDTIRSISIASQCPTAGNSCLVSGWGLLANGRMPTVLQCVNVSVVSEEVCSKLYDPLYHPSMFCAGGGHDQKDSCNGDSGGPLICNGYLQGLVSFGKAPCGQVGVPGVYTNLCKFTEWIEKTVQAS

[5] = target: T5, Kallikrein-5 (Homo sapiens, UniProt Q9Y337); assay: Inhibition of KLK5 (unknown origin) expressed in Pichia pastoris X33 using Ac-YRSR-pNA by spectrophotometry method; how it was run: as §1
T5 sequence (Q9Y337 whole entry): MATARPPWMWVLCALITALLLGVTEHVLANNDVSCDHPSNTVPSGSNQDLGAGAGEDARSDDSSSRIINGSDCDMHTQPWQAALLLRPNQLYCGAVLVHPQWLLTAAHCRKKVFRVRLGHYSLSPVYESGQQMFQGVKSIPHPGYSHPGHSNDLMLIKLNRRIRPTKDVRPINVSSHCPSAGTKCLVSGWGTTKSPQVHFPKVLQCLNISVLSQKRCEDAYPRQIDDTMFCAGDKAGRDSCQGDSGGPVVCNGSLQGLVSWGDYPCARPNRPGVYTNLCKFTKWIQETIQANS

[6] = target: Coagulation factor XI (Homo sapiens) (UniProt P03951); assay: Inhibition of factor 11a (unknown origin) at 10 uM using Bz-FVRpNA substrate by spectrophotometry method
Chain of Coagulation factor XI (Homo sapiens) (P03951 19-387 limits assumed): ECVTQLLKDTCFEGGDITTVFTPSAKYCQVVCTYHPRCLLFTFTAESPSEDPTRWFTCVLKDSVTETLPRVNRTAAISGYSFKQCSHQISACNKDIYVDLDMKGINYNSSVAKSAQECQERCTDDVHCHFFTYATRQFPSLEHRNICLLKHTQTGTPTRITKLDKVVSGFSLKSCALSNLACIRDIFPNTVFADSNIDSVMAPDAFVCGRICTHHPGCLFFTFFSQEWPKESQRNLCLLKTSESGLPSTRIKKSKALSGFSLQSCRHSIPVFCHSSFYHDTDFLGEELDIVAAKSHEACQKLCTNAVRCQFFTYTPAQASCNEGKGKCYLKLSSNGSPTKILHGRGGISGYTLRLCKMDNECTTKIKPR
Chain of Coagulation factor XI (Homo sapiens) (P03951 388-625 limits assumed): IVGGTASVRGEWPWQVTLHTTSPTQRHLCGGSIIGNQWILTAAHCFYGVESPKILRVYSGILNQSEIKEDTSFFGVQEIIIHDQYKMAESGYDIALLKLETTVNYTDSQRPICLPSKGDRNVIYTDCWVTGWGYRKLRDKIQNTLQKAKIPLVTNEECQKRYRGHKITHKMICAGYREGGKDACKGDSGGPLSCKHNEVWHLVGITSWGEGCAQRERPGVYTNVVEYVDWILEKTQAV

[7] = target: Coagulation factor X (Homo sapiens) (UniProt P00742); assay: Inhibition of factor 10a (unknown origin) at 50 uM using Ac-QRSRpNA substrate by spectrophotometry method
Chain of Coagulation factor X (Homo sapiens) (P00742 41-179 limits assumed): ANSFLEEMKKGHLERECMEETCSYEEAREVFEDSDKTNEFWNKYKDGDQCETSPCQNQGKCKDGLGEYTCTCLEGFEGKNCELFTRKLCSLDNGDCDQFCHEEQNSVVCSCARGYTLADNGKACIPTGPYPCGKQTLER
Chain of Coagulation factor X (Homo sapiens) (P00742 235-488 limits assumed): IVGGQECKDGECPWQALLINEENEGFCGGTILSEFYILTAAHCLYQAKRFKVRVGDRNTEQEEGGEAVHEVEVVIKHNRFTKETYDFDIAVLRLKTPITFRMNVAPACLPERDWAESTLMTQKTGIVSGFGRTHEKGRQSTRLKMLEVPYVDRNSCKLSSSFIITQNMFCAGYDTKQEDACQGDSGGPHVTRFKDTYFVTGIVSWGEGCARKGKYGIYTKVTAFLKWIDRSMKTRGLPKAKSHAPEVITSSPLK

[8] = target: Serine protease 1 (Homo sapiens) (UniProt P07477); assay: Inhibition of beta-trypsin (unknown origin) at 25 nM using Bz-FVRpNA substrate by spectrophotometry method
Chain of Serine protease 1 (Homo sapiens) (P07477 whole entry): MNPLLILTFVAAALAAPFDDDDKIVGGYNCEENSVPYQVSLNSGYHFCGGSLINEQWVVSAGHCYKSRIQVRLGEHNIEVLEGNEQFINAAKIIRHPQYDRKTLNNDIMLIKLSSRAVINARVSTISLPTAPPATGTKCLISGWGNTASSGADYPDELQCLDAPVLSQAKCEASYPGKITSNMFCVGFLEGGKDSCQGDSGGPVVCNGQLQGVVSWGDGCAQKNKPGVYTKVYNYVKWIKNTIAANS

[9] = target: T6, Suppressor of tumorigenicity 14 protein (Homo sapiens) (UniProt Q9Y5Y6); assay: Inhibition of matriptase (unknown origin) at 10 uM using Ac-RQFRpNA substrate by spectrophotometry method
T6 sequence (whole entry): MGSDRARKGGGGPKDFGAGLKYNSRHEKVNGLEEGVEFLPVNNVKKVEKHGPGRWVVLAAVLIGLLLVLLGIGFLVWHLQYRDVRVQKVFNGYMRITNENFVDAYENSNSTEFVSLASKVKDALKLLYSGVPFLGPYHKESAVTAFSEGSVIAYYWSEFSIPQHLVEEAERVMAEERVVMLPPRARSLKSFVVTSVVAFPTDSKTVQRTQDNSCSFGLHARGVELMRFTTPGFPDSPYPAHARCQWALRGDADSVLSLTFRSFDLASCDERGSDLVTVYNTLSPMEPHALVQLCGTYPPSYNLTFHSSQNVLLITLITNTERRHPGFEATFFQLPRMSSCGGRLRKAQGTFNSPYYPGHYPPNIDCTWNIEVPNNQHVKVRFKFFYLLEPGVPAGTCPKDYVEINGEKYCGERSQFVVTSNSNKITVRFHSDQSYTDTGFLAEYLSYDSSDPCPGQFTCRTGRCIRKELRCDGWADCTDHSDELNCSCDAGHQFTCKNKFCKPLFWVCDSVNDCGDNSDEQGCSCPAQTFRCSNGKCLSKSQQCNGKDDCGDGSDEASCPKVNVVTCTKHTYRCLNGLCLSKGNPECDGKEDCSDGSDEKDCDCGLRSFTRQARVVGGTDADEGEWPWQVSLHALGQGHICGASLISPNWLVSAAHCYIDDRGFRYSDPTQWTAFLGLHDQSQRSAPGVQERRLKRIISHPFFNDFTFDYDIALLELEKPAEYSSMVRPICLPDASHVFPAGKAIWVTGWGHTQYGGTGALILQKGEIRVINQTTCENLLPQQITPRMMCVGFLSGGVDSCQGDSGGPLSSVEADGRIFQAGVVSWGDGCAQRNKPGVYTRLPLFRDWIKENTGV

[10] = target: T4, Kallikrein-4; assay: Inhibition of KLK4 (unknown origin) expressed in Sf9 cells at 25 nM using FVQRpNA substrate by spectrophotometry method
[11] = target: T7, Coagulation factor XII (Homo sapiens) (UniProt P00748); assay: Inhibition of factor 12a-alpha (unknown origin) at 10 uM using Ac-QRFRpNA substrate by spectrophotometry method
T7 sequence (whole entry): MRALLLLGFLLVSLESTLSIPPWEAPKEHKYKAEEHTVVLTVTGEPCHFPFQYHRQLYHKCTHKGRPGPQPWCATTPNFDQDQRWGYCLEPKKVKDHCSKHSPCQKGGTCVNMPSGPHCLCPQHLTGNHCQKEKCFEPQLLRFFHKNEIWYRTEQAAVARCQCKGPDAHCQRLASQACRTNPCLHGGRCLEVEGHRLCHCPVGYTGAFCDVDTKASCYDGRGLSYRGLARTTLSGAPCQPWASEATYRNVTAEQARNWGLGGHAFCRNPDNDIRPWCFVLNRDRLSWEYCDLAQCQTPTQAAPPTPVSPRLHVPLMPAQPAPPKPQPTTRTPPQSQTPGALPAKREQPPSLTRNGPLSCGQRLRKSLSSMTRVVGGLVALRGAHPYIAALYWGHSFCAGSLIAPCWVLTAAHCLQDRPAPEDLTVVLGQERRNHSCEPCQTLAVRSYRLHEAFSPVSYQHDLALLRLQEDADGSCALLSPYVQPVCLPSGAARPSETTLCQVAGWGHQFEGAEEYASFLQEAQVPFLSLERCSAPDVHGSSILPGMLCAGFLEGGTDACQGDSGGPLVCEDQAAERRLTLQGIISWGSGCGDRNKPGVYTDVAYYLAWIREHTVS

[12] = target: T1, Trypsin; assay: Inhibition of trypsin (unknown origin); assay type: protein assay
[13] = target: T8, Kallikrein-7 (Homo sapiens, UniProt P49862); assay: Inhibition of KLK7 (unknown origin) expressed in Pichia pastoris X33 using KHLY-pNA substrate by spectrophotometry method; how it was run: as §1
Target sequence in this assay (P49862 whole entry): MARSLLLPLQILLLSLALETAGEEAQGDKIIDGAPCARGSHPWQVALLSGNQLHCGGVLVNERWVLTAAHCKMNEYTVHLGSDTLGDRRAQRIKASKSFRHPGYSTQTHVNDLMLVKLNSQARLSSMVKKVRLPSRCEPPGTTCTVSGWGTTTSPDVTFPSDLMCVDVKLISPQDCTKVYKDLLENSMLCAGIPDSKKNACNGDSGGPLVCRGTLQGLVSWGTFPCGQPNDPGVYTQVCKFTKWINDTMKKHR

[14] = target: T2, Plasminogen; assay: Inhibition of plasmin (unknown origin) at 50 uM using Ac-RM(O2)YRpNA substrate by spectrophotometry method
[15] = species on record: Homo sapiens; assay: Inhibition of alpha chymotrypsin (unknown origin) at 25 uM using Ac-GRPY-pNA by spectrophotometry method
[16] = target: T8, Kallikrein-7; assay: Inhibition of KLK7 (unknown origin) expressed in Pichia pastoris X33 at 200 nM using KHLY-pNA substrate by spectrophotometry method
Target sequence in this assay (P49862 30-253 limits assumed): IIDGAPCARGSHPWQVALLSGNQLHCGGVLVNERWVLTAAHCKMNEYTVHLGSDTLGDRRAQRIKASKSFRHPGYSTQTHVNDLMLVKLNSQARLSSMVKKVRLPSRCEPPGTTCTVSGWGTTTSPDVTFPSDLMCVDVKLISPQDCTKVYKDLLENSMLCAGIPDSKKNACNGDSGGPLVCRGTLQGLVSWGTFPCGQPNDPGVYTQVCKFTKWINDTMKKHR

[17] = target: T3, Prothrombin; assay: Inhibition of alpha-thrombin (unknown origin) at 25 uM using Ac-ATPRpNA substrate by spectrophotometry method
[18] = target: Kallikrein-5 (Homo sapiens) (UniProt Q9Y337); assay: Inhibition of KLK5 (unknown origin) expressed in Pichia pastoris X33 at 50 nM using Ac-YRSR-pNA by spectrophotometry method

Compound | Ki [1] [nM] | pKi [2] | pKi [3] | pKi [5] | inhibition [9] [%] | inhibition [10] | also measured
CC[C@H](C)[C@@H]1NC(=O)[C@@H]2CCCN2C(=O)[C@@H]2CCCN2C(=O)[C@H]([C@@H](C)CC)NC(=O)[C@H](CO)NC(=O)[C@H](CCCNC(=N)N)NC(=O)[C@H]([C@@H](C)O)NC(=O)[C@@H]2CSSC[C@H](NC1=O)C(=O)N[C@@H](Cc1ccccc1)C(=O)N1CCC[C@H]1C(=O)N[C@H](C(=O)O)CC(=O)NCC(=O)N[C@@H](CCCNC(=N)N)C(=O)N2 (GRCTRSIPPICFPD-OH; disulfide 3-11; lactam N-14) | 0.03 | 6.92 | 6.42 | – | – | – | –
CC[C@H](C)[C@@H]1NC(=O)[C@@H]2CCCN2C(=O)[C@@H]2CCCN2C(=O)[C@H](Cc2ccc(O)cc2)NC(=O)[C@H](CO)NC(=O)[C@H](CCCNC(=N)N)NC(=O)[C@H]([C@@H](C)O)NC(=O)[C@@H]2CSSC[C@H](NC1=O)C(=O)N[C@@H](Cc1ccccc1)C(=O)N1CCC[C@H]1C(=O)N[C@H](C(=O)O)CC(=O)NCC(=O)N[C@@H](CCCNC(=N)N)C(=O)N2 (GRCTRSYPPICFPD-OH; disulfide 3-11; lactam N-14) | 0.16 | 6.26 | 6.67 | – | – | – | –
C[C@@H](O)[C@@H]1NC(=O)[C@@H](NC(=O)[C@H](CCCNC(=N)N)NC(=O)CN)CSSC[C@@H](C(=O)N[C@@H](Cc2cnc[nH]2)C(=O)O)NC(=O)[C@H](CCCNC(=N)N)NC(=O)[C@@H]2CCCN2C(=O)[C@@H]2CCCN2C(=O)[C@H](CC(=O)O)NC(=O)[C@H](CO)NC(=O)[C@H](CCCCN)NC1=O (H-GRCTKSDPPRCH-OH; disulfide 3-11) | 2830 | 4.77 | < 4.30 | – | – | – | –
CC[C@H](C)[C@@H]1NC(=O)[C@@H]2CSSC[C@H](NC(=O)[C@H]([C@@H](C)CC)NC(=O)[C@@H]3CCCN3C(=O)[C@@H]3CCCN3C(=O)[C@H]([C@@H](C)CC)NC(=O)[C@H](CO)NC(=O)[C@H](CCCNC(=N)N)NC1=O)C(=O)N[C@@H](CC(N)=O)C(=O)N1CCC[C@H]1C(=O)N[C@@H](CC(N)=O)C(=O)NCC(=O)N[C@@H](Cc1c[nH]c3ccccc13)C(=O)N2 (cyclo(CIRSIPPICNPNGW); disulfide 1-9) | 379 | – | – | 6.44 | – | – | pKi [4]: 8.05
CC[C@H](C)[C@@H]1NC(=O)[C@@H]2CSSC[C@H](NC(=O)[C@H]([C@@H](C)CC)NC(=O)[C@@H]3CCCN3C(=O)[C@@H]3CCCN3C(=O)[C@H](CCCCN)NC(=O)[C@H](CO)NC(=O)[C@H](CCCNC(=N)N)NC1=O)C(=O)N[C@@H](CC(N)=O)C(=O)N1CCC[C@H]1C(=O)N[C@@H](CC(N)=O)C(=O)NCC(=O)N[C@@H](Cc1c[nH]c3ccccc13)C(=O)N2 (cyclo(CIRSKPPICNPNGW); disulfide 1-9) | 3200 | – | – | < 4.30 | – | – | pKi [4]: 7.70
CC[C@H](C)[C@@H]1NC(=O)[C@@H]2CCCN2C(=O)[C@@H]2CCCN2C(=O)[C@H](CC(=O)O)NC(=O)[C@H](CO)NC(=O)[C@H](CCCNC(=N)N)NC(=O)[C@H]([C@@H](C)O)NC(=O)[C@@H]2CSSC[C@H](NC1=O)C(=O)N[C@@H](CC(N)=O)C(=O)N1CCC[C@H]1C(=O)N[C@@H](CC(N)=O)C(=O)NCC(=O)N[C@@H]([C@@H](C)O)C(=O)N2 (cyclo(CNPNGTCTRSDPPI); disulfide 1-7) | – | – | – | – | 29 | inactive | inhibition [6]: 34%; inhibition [7]: 31%; inhibition [8]: inactive
CC[C@H](C)[C@@H]1NC(=O)[C@@H]2CCCN2C(=O)[C@@H]2CCCN2C(=O)[C@H]([C@@H](C)CC)NC(=O)[C@H](CO)NC(=O)[C@H](CCCNC(=N)N)NC(=O)[C@H]([C@@H](C)O)NC(=O)[C@@H]2CSSC[C@H](NC1=O)C(=O)N[C@@H](CC(N)=O)C(=O)N1CCC[C@H]1C(=O)N[C@@H](CC(N)=O)C(=O)NCC(=O)N[C@@H]([C@@H](C)O)C(=O)N2 (cyclo(CNPNGTCTRSIPPI); disulfide 1-7) | – | – | – | 8.68 | 41 | Active | inhibition [6]: 47%; inhibition [8]: 80%; inhibition [11]: 85%; Ki [12]: 0.7 nM; pKi [13]: 7.77; inhibition [14]: 50%; inhibition [15]: 60%
CC[C@H](C)[C@@H]1NC(=O)[C@@H]2CCCN2C(=O)[C@@H]2CCCN2C(=O)[C@H](CC(N)=O)NC(=O)[C@H](CO)NC(=O)[C@H](CCCNC(=N)N)NC(=O)[C@H]([C@@H](C)O)NC(=O)[C@@H]2CSSC[C@H](NC1=O)C(=O)N[C@@H](CC(N)=O)C(=O)N1CCC[C@H]1C(=O)N[C@@H](CC(N)=O)C(=O)NCC(=O)N[C@@H]([C@@H](C)O)C(=O)N2 (cyclo(CNPNGTCTRSNPPI); disulfide 1-7) | – | – | – | 8.28 | 37 | Active | inhibition [16]: 97%; inhibition [17]: 49%; inhibition [18]: 93%; pKi [13]: 9.10
CC[C@H](C)[C@@H]1NC(=O)[C@@H]2CCCN2C(=O)[C@@H]2CCCN2C(=O)[C@H](Cc2ccc(O)cc2)NC(=O)[C@H](CO)NC(=O)[C@H](CCCNC(=N)N)NC(=O)[C@H]([C@@H](C)O)NC(=O)[C@@H]2CSSC[C@H](NC1=O)C(=O)N[C@@H](CC(N)=O)C(=O)N1CCC[C@H]1C(=O)N[C@@H](CC(N)=O)C(=O)NCC(=O)N[C@@H]([C@@H](C)O)C(=O)N2 (cyclo(CNPNGTCTRSYPPI); disulfide 1-7) | – | – | – | – | – | – | inhibition [7]: 26%; inhibition [17]: 62%; inhibition [18]: Active; inhibition [11]: 75%
